Screening results from PubChem.
CHRM5 antagonist: human M5 muscarinic receptor antagonists, primary screen, CHO cells, Fluo-8 calcium fluorescence | Muscarinic acetylcholine receptor M5 (Homo sapiens), P08912 | CHO-hM5 cells, ACh EC80 | inhibition, % at 3 µM | 0.59% of 360,000 active | AID 624040, 2012;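 active = inhibition above a per-plate cutoff, the mean of that plate's test compounds plus 3 SD, cut at about 27% in these data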
CHRM5 PAM: human M5 muscarinic receptor positive allosteric modulators, primary screen, CHO-K1 cells, Fluo-8 calcium fluorescence; Muscarinic acetylcholine receptor M5 (Homo sapiens), P08912; CHO-K1 hM5, ACh EC20 PAM; 0% = ACh EC20, 100% = ACh EC100; activation, % at 3 µM; 0.3% of 360,000 active;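 active = activation above the run cutoff, the mean activation of all test compounds plus 3 SD, cut at about 18% in these data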
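Measured by: Fluo-8 calcium fluorescence; material: human M5 receptor in CHO-K1 cells; schedule: Post-acetylcholine fluorescence recording 140 s; benchmarks: low control EC20 acetylcholine (0%), high control EC100 acetylcholine (100%); read-out: Max/basal fluorescence ratio as % of EC20–EC100 ACh window; compound: single dose, 3 µM nominal final test concentration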
CHRM5 agonist: human M5 muscarinic receptor agonists, primary screen, CHO-K1 cells, Fluo-8 calcium fluorescence; Muscarinic acetylcholine receptor M5 (Homo sapiens), P08912; CHO-K1 hM5 cells; 0% DMSO wells, 100% maximal acetylcholine response; activation, % at 3 µM; 0.19% of 360,000 active; AID 624037, 2012;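 active = activation above the run's mean over test compounds plus 3 SD, cut at about 23% in these data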;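 also: signal is peak over basal fluorescence ratio across the kinetic read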
CHRM4 antagonist: human M4 muscarinic receptor antagonists, primary screen, CHO cells, Fluo-8 calcium fluorescence. inhibition, % at 3 µM. Muscarinic acetylcholine receptor M4 (Homo sapiens), P08173. 0.73% of 360,000 active. AID 624125, 2012. CHO-hM4 cells, ACh EC80;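 active = inhibition above its plate's cutoff, the mean inhibition of sample wells plus 3 SD, cut at about 27% in these data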
Target sequence (P08173 whole entry, looked up): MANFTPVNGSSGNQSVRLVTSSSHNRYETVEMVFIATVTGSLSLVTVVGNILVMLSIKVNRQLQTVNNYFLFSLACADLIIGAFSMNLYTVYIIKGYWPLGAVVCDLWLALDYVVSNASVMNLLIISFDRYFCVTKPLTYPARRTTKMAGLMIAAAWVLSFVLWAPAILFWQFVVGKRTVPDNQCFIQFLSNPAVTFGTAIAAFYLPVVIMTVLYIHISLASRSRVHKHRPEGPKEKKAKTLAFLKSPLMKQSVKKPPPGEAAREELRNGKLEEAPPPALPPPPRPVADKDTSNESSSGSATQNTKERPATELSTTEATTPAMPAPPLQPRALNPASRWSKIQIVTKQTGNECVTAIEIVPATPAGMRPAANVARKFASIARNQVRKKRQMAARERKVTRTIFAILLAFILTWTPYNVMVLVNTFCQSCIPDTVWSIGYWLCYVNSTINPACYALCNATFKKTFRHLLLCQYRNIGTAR
M4 ag: human M4 muscarinic receptor agonists, primary screen, CHO-K1 cells, Fluo-8 calcium fluorescence; activation, % at 3 µM; CHO-K1 hM4/Gqi5; vehicle 0%, full acetylcholine response 100%; AID 624127, 2012; Muscarinic acetylcholine receptor M4 (Homo sapiens), P08173; 0.14% of 360,000 active;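 active = activation above the run mean over all test wells plus 3 SD, cut at about 32% in these data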;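 also: peak over basal fluorescence ratio per well then scaled between controls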
CHRM4 PAM: human M4 muscarinic receptor positive allosteric modulators, primary screen, CHO-K1 cells, Fluo-8 calcium fluorescence | activation, % at 3 µM | Muscarinic acetylcholine receptor M4 (Homo sapiens), P08173 | 0.4% of 360,000 active | AID 624126, 2012 | CHO-K1 hM4/Gqi5, ACh EC20; 0% = ACh EC20, 100% = maximal ACh;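 active = activation above its plate's cutoff, the mean activation of sample wells plus 3 SD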
A number is an active result; . = inactive. An excerpt weighted towards active compounds, which were near 1.9% of everything screened.

SMILES	CHRM5 antagonist	CHRM5 PAM	CHRM5 agonist	CHRM4 antagonist	M4 ag	CHRM4 PAM
COc1cccc(CNC(=O)CCN2C(=O)[C@@H]3Cc4ccccc4CN3C2=O)c1	.	.	.	.	.	20
COc1ccc(Cc2c(-c3ccco3)nc3ccc(Cl)cn23)c(C)c1	.	.	.	.	.	.
CC(C)CC(C(=O)OCC(=O)c1c(N)n(C)c(=O)n(C)c1=O)N1C(=O)C2CC=CCC2C1=O (centres undefined)	.	.	.	.	.	.
CN1CCS/C1=C/C=C1\SC(=S)N(CC(=O)O)C1=O	.	.	31.2	.	.	.
CCOC(=O)C=C1CCN(c2ncc(C(F)(F)F)cc2Cl)CC1	.	.	.	.	.	.
CSc1ccc(S(=O)(=O)N2CCC(C(=O)NCC3CCCO3)CC2)cc1 (centres undefined)	.	.	.	.	.	.
CC(C)CC[n+]1ccccc1/C=C/c1ccc(N(C)C)cc1	29	.	.	.	.	.
CC(C)(C)NCCC(O)c1cc(C(F)(F)F)nc2c(C(F)(F)F)cccc12 (centres undefined)	.	.	.	.	.	.
CN(C)CCCN(C(=O)c1ccc(C(=O)c2ccccc2)cc1)c1nc2cc3c(cc2s1)OCCO3	28	.	.	.	.	.
Cc1nnc(NC(=O)CCNC(=O)c2ccccc2Cl)s1	.	.	.	.	.	.
COc1ccc(C2C3=C(Nc4ncnn42)c2ccccc2CCC3)cc1 (centres undefined)	.	.	.	.	.	.
COc1ccc(C(C#N)=C2C=CC(=NO)C=C2)cc1	.	.	.	.	.	.
CC1Oc2ccccc2N(CC(=O)NC2CC2)C1=O (centres undefined)	.	.	.	.	.	.
NCC(c1ccc(Cl)cc1Cl)c1c[nH]c2ccccc12 (centres undefined)	.	.	.	.	35	.
c1ccc2c(c1)OC(CCCN1CCCCC1)c1ccccc1S2 (centres undefined)	.	.	.	.	.	.
CC(=O)Nc1ccc(NC2=C/C(=N/S(=O)(=O)c3cccs3)c3ccccc3C2=O)cc1	28	.	.	.	.	.
CC(OCCN1CCCC1)(c1ccc(F)cc1)c1ccc(F)cc1	36	.	.	47	.	.
O=S(=O)(c1ccccc1)N1N=C(c2ccccc2)CC1c1ccccc1F (centres undefined)	.	.	.	.	.	.
Cn1nc(C(=O)Nc2cccc(C(=O)NC3CC3)c2)c2ccccc2c1=O	.	.	.	.	.	.
COc1ccc(/C=C2\SC(=S)N(C(Cc3ccccc3)C(=O)O)C2=O)cc1 (centres undefined)	.	.	.	.	.	.
CC(=O)OC[C@]12CC[C@H]3[C@@](C)(CC[C@H]4C(C)(C)CCC[C@]34C)[C@@H]1CC(C1=CC(=O)OC1O)O2 (some centres undefined)	.	.	.	88	.	.
COc1cccc(NC(=O)CN(C)CC(=O)NCc2ccco2)c1	.	.	.	.	.	.
Cc1cccn2c(=O)c(/C=C(\C#N)C(=O)NCc3ccco3)c(N3CCCC(C)C3)nc12 (centres undefined)	.	.	.	.	.	.
N#Cc1c(Cl)nsc1NN	31	.	.	.	.	.
CCc1c(C)nc2[nH]ncn2c1=O	.	.	.	.	.	.
SMILES	CHRM5 antagonist	CHRM5 PAM	CHRM5 agonist	CHRM4 antagonist	M4 ag	CHRM4 PAM
CC1(C(=O)NCc2ccccc2)CSCC(=O)N1Cc1cccc(F)c1 (centres undefined)	.	.	.	.	.	.
CCOCCCNC(=O)C1(O)c2cc(Br)ccc2NC(=O)N1c1ccc(OCC)cc1 (centres undefined)	.	.	.	.	.	.
Cc1sc2ncnc(N3CCC(C(=O)NNC(=O)COc4ccc(Cl)cc4)CC3)c2c1C	.	.	.	.	.	.
CCCCn1nnnc1NCc1cccnc1	31.1	.	.	.	.	.
O=C(c1ccc(=O)oc1)N1CCN(C(c2ccccc2)c2ccccc2)CC1	35.6	.	.	42.7	.	.
CC1=CC(C)(C)N2C(=O)C(=O)c3cc(OC(=O)c4ccco4)cc1c32	.	.	35.9	.	.	.
CCOC(=O)c1sc(NS(=O)(=O)c2ccccc2)nc1C	.	.	.	.	.	.
Cc1c(Br)c([N+](=O)[O-])nn1C(C)C(=O)N1CCc2ccccc2C1 (centres undefined)	.	.	.	55	.	.
N#C/C(=C\c1ccc(N2CCOCC2)o1)C(=O)Nc1ccc(O)cc1	.	.	24	.	.	.
NS(=O)(=O)c1cccc(NC(=O)c2cc(-c3cccs3)nc3ccccc23)c1	.	.	.	30	.	.
COc1ccc(C[C@@H]2OC3(C=CC(=O)C=C3)O[C@H]2Cc2ccc(OC)cc2)cc1	.	.	.	76	.	.
Nc1cc(=O)[nH]c(SCC(=O)Nc2cccnc2Cl)n1	.	.	.	.	.	22
COC(=O)/C(=C\C(=O)c1ccccc1)Nc1ccc(OC)cc1	30.1	26.7	.	.	.	.
COc1cc(/C=C/C(=O)OCC(=O)N(CC(C)C)c2c(N)n(Cc3ccccc3)c(=O)[nH]c2=O)ccc1O	.	.	.	.	.	.
OC(CNCCC1C=Nc2ccccc21)Cn1c2ccc(Cl)cc2c2cc(Cl)ccc21 (centres undefined)	.	.	.	37	.	.
CCn1c(CNC(=O)c2cccc(C)c2)nnc1SCC(=O)N1CCOCC1	.	.	.	.	.	.
CC12C=CC(=O)C=C1CCC1C2C(O)CC2(C)C1CCC2(O)C(=O)CO (centres undefined)	.	.	.	88.5	.	.
NCCCC[C@H]1CN=C(N)N1CCC12CC3CC(CC(C3)C1)C2	.	.	.	53.5	.	.
COC(=O)C1=C(C(=O)OC)[C@@H]2Nc3ccccc3[C@@]23C[C@@H](C(=O)OC)N(C(=O)c2cccs2)C3=N1	.	.	.	.	.	25
S=c1[nH]nc(-c2ccncc2)n1/N=C/C=C/c1ccccc1	.	.	.	.	.	.
COc1cccc(C(=O)N2CCC[C@H]2C(=O)N2CCC[C@H]2C(=O)NCc2ccccn2)c1	.	.	.	.	.	.
COC(=O)C1=NN(C(=O)c2cccc(Br)c2)C(O)(c2ccc(Cl)cc2)C1 (centres undefined)	.	.	.	.	39	.
CCOc1ccc(N/C(=N/c2nc(C)cc(C)n2)NC(=O)CC)cc1	.	.	.	.	.	.
CCOc1ccc(S(=O)(=O)N2CCC(C(=O)N3CCOCC3)CC2)cc1C	.	.	.	.	.	.
Cc1ccc(S(=O)(=O)N2CCCCC2)cc1NC(=O)C1CCC1	.	.	.	.	.	.
CC(=NNC(=S)N1CCN(c2ccccn2)CC1)c1nccs1	29	.	.	43	.	.
